Key:
Glutamate NMDA receptor = test: Binding affinity against phencyclidine (PCP) site of N-methyl-D-aspartate glutamate receptor from rat brain, using [3H]- TCP as radioligand.
Method in brief: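 Male Sprague-Dawley rat whole-brain membranes, washed by repeated homogenization/centrifugation in 50 mM Tris-HCl pH 7.7, frozen at -70 °C, assayed in 5 mM Tris-HCl at 0.5 mg protein/tube. [3H]TCP about 1 nM final with varying compound concentrations, 25 min at room temperature. Nonspecific binding with 100 μM PCP. Filtration, scintillation counting, Ki calculated. At least three determinations in triplicate.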

[1] = Neuroprotection was determined against NMDA induced cell death in cultured mouse cortical neuron.; format: functional
Method in brief: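 Primary cortical neurons from Swiss-Webster mouse embryos at 16 days post conception, trypsinized, plated at 50 000 cells/well, cytosine arabinoside from day 5, used on day 13. Cells were washed and exposed 30 min to 500 µM NMDA with or without varying concentrations of test agent in MEM, then returned to MEM alone. MK-801 10 µM served as positive control.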

SMILES | Ki (Glutamate NMDA receptor) | IC50 [1]
CCOC1(OCC)C2c3ccccc3C([n+]3ccn(Cc4ccccc4)c32)C1(C)C (configuration not stated) | 10 nM | 
CCCCn1cc[n+]2c1C1c3ccccc3C2CC1(c1ccoc1)c1ccoc1 (configuration not stated) | 36 nM | 
C[C@]12N[C@H](Cc3ccccc31)c1ccccc12 [DIZOCILPINE] |  | 67 nM
c1ccc(-n2cc[n+]3c2C2c4ccccc4C3CC2(c2ccoc2)c2ccoc2)cc1 (configuration not stated) | 52 nM | 
CCOC1(OCC)C2c3ccccc3C([n+]3ccn(C)c32)C1(C)C (configuration not stated) | 8.2 nM | 53 nM
C1=C[N+]2=C(C1c1cccc3ccccc13)C1c3ccccc3C2CC1(c1ccoc1)c1ccoc1 (configuration not stated) | 329 nM | 
c1ccc(C(c2ccccc2)n2cc[n+]3c2C2c4ccccc4C3CC2(c2ccoc2)c2ccoc2)cc1 (configuration not stated) | 306 nM | 
c1ccc(CCCn2cc[n+]3c2C2c4ccccc4C3CC2(c2ccoc2)c2ccoc2)cc1 (configuration not stated) | 68 nM | 
CCOC1(OCC)C2c3ccccc3C([n+]3ccsc32)C1(C)C (configuration not stated) | 6.1 nM | 173 nM
c1ccc2c(c1)C1CC(c3ccoc3)(c3ccoc3)C2c2scc[n+]21 (configuration not stated) | 2.9 nM | 50 nM
CCOC1(OCC)C2c3ccccc3C([n+]3ccccc32)C1(C)C (configuration not stated) |  | 60 nM
Cn1cc[n+]2c1C1c3ccccc3C2CC1(c1ccoc1)c1ccoc1 (configuration not stated) | 2.9 nM | 257 nM
c1ccc2c(c1)C1CC(c3ccoc3)(c3ccoc3)C2c2cccc[n+]21 (configuration not stated) |  | 45 nM
c1ccc(Cn2cc[n+]3c2C2c4ccccc4C3CC2(c2ccoc2)c2ccoc2)cc1 (configuration not stated) | 7.7 nM | 42 nM
CCOC1(OCC)C2c3ccccc3C([n+]3cnn(C)c32)C1(C)C (configuration not stated) | 30 nM | 
c1ccc2c(c1)C1CC(c3ccoc3)(c3ccoc3)C2c2n(Cc3ccc4ccccc4c3)cc[n+]21 (configuration not stated) | 330 nM | 
Cn1nc[n+]2c1C1c3ccccc3C2CC1(c1ccoc1)c1ccoc1 (configuration not stated) | 14 nM | 

Source: ChEMBL document CHEMBL1128370, “Novel NMDA antagonists: replacement of the pyridinium ring of 6,11-ethanobenzo[b]quinolizinium cations with heteroisoquinolinium cations” (J Med Chem, 1995)
